≈ marks a conversion by molar mass, not a printed value. Calls of active or inactive are those of the source. No cut-off for these calls is given here.
Test system: not listed separately
Assay: Solubility in DMSO
Assay type: physicochemical
Details: not given
In short: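 Compound dissolved in DMSO with sonication; maximal volume before precipitation measured and used to calculate saturation solubility.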

SMILES | solubility [mM]
CCCCN1CCc2c(c3cc(OC)c(OC)cc3c3cc(OC)c(OC)cc23)C1 | 45 (≈ 18.4 mg/mL)

Test system: SF-268
Assay: Growth inhibition of human SF268 cells
Assay type: functional
Details: not given
In short: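 SF-268 glioblastoma cells seeded 7500 cells/well in 96-well plates; growth inhibition measured with compound. GI50 as mean of at least three experiments, each in duplicate; paclitaxel positive control.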

SMILES | GI50 [µM]
COc1ccc(C2=C(c3ccc(OC)c(OC)c3)CN3CCC[C@H]3C2)cc1OC | 24.2
COc1cc2c3c(c4cc(OC)c(OC)cc4c2cc1OC)CN1CCCCCC1C3 (centres undefined) | 0.96

Test system: RAW264.7
Assay: Reduction in LPS/INFgamma-induced COX2 protein expression in mouse RAW264.7 cells incubated for 20 hrs by Western blotting
Assay type: functional, cell-based
Details: not given
In short: (§1)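 LPS/IFNγ-stimulated RAW264.7 cells treated with compound for 20 h. iNOS, COX-2 and GAPDH detected by Western blot; representative of at least three independent experiments.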

SMILES | Activity
CCN1Cc2c(c3cc(OC)c(OC)cc3c3cc(OC)c(OC)cc23)C(O)C1 (centres undefined) | Active
COc1cc2c3c(c4cc(OC)c(OC)cc4c2cc1OC)CN(C(C)C)CC3 | Active

Test system: HepG2
Assay: Growth inhibition of human HepG2 cells
Assay type: functional
Details: not given
In short: (§2)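 Cells seeded per well: NUGC-3 4500, HONE-1 6000, MCF-7 6500, NCI-H460 2500, HepG2 10000, A549 5000; A549 grown in RPMI 1640 with 2 g/L NaHCO₃, 2 mM L-glutamine and 10% FBS. GI₅₀ = concentration giving 50% growth inhibition, mean of at least three experiments each in duplicate. Paclitaxel served as positive control.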

SMILES | GI50 [nM]
CCN1Cc2c(c3cc(OC)c(OC)cc3c3cc(OC)c(OC)cc23)C(O)C1 (centres undefined) | 360
COc1cc2c3c(c4cc(OC)c(OC)cc4c2cc1OC)CN(C(C)C)CC3 | 670
CCCCN1CCc2c(c3cc(OC)c(OC)cc3c3cc(OC)c(OC)cc23)C1 | 3040

Test system: A549
Assay: Down regulation of cyclin A2 expression in human A549 cells incubated for 24 hrs by Western blotting
Assay type: functional, cell-based
Details: not given

SMILES | Activity
CCN1Cc2c(c3cc(OC)c(OC)cc3c3cc(OC)c(OC)cc23)C(O)C1 (centres undefined) | Active
COc1cc2c3c(c4cc(OC)c(OC)cc4c2cc1OC)CN(C(C)C)CC3 | Active

Test system: MCF7
Assay: Down regulation of cyclin A2 expression in human MCF7 cells incubated for 24 hrs by Western blotting
Assay type: functional, cell-based
Details: not given

SMILES | Activity
CCN1Cc2c(c3cc(OC)c(OC)cc3c3cc(OC)c(OC)cc23)C(O)C1 (centres undefined) | Active
COc1cc2c3c(c4cc(OC)c(OC)cc4c2cc1OC)CN(C(C)C)CC3 | Active

Test system: not listed separately
Assay: Solubility in DMA
Assay type: physicochemical
Details: not given

SMILES | solubility
CCCCN1CCc2c(c3cc(OC)c(OC)cc3c3cc(OC)c(OC)cc23)C1 | soluble

Test system: NCI-H460
Assay: Down regulation of cyclin A2 expression in human NCI-H460 cells incubated for 24 hrs by Western blotting
Assay type: functional, cell-based
Details: not given

SMILES | Activity
CCN1Cc2c(c3cc(OC)c(OC)cc3c3cc(OC)c(OC)cc23)C(O)C1 (centres undefined) | Active
COc1cc2c3c(c4cc(OC)c(OC)cc4c2cc1OC)CN(C(C)C)CC3 | Active

Test system: MCF7
Assay: Growth inhibition of human MCF7 cells
Assay type: functional
Details: not given
In short: as §2

SMILES | GI50 [nM]
COc1ccc(C2=C(c3ccc(OC)c(OC)c3)CN3CCC[C@H]3C2)cc1OC | 18500
CCN1Cc2c(c3cc(OC)c(OC)cc3c3cc(OC)c(OC)cc23)C(O)C1 (centres undefined) | 160
COc1cc2c3c(c4cc(OC)c(OC)cc4c2cc1OC)CN1CCCCCC1C3 (centres undefined) | 960
COc1cc2c3c(c4cc(OC)c(OC)cc4c2cc1OC)CN(C(C)C)CC3 | 340
CCCCN1CCc2c(c3cc(OC)c(OC)cc3c3cc(OC)c(OC)cc23)C1 | 1970

Test system: NCI-H460
Assay: Induction of c-Jun protein accumulation in human NCI-H460 cells incubated for 24 hrs by Western blotting
Assay type: functional, cell-based
Details: not given

SMILES | Activity
CCN1Cc2c(c3cc(OC)c(OC)cc3c3cc(OC)c(OC)cc23)C(O)C1 (centres undefined) | Active
COc1cc2c3c(c4cc(OC)c(OC)cc4c2cc1OC)CN(C(C)C)CC3 | Active

Test system: Transmissible gastroenteritis virus
Assay: Antiviral activity against Transmissible gastroenteritis virus infected in ST cells pre-treated 2 hrs before virus infection measured 6 hrs post virus infection by immunofluorescent assay
Assay type: functional, organism-based
Details: Alphacoronavirus 1, ST
In short: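 ST cells, with or without 2 h compound pretreatment (10 concentrations), infected with TGEV at MOI 10. Immunofluorescence with anti-spike and anti-nucleocapsid antibodies at 6 hpi. EC50 from dose–response curves, mean of at least three experiments, each in duplicate.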

SMILES | EC50 [nM]
COc1ccc(C2=C(c3ccc(OC)c(OC)c3)CN3CCC[C@H]3C2)cc1OC | 15400
CCN1Cc2c(c3cc(OC)c(OC)cc3c3cc(OC)c(OC)cc23)C(O)C1 (centres undefined) | 340
COc1cc2c3c(c4cc(OC)c(OC)cc4c2cc1OC)CN1CCCCCC1C3 (centres undefined) | 1050
COc1cc2c3c(c4cc(OC)c(OC)cc4c2cc1OC)CN(C(C)C)CC3 | 600
CCCCN1CCc2c(c3cc(OC)c(OC)cc3c3cc(OC)c(OC)cc23)C1 | 4390

Test system: not listed separately
Assay: Growth inhibition of human HONE1 cells
Assay type: functional
Details: not given
In short: as §2

SMILES | GI50 [nM]
COc1ccc(C2=C(c3ccc(OC)c(OC)c3)CN3CCC[C@H]3C2)cc1OC | 17300
CCN1Cc2c(c3cc(OC)c(OC)cc3c3cc(OC)c(OC)cc23)C(O)C1 (centres undefined) | 440
COc1cc2c3c(c4cc(OC)c(OC)cc4c2cc1OC)CN1CCCCCC1C3 (centres undefined) | 1150
COc1cc2c3c(c4cc(OC)c(OC)cc4c2cc1OC)CN(C(C)C)CC3 | 940
CCCCN1CCc2c(c3cc(OC)c(OC)cc3c3cc(OC)c(OC)cc23)C1 | 2750

Test system: NUGC-3
Assay: Growth inhibition of human NUGC3 cells
Assay type: functional
Details: not given
In short: as §2

SMILES | GI50 [nM]
COc1ccc(C2=C(c3ccc(OC)c(OC)c3)CN3CCC[C@H]3C2)cc1OC | 14500
CCN1Cc2c(c3cc(OC)c(OC)cc3c3cc(OC)c(OC)cc23)C(O)C1 (centres undefined) | 150
COc1cc2c3c(c4cc(OC)c(OC)cc4c2cc1OC)CN1CCCCCC1C3 (centres undefined) | 620
COc1cc2c3c(c4cc(OC)c(OC)cc4c2cc1OC)CN(C(C)C)CC3 | 320
CCCCN1CCc2c(c3cc(OC)c(OC)cc3c3cc(OC)c(OC)cc23)C1 | 1930

Test system: MCF7
Assay: Induction of c-Jun protein accumulation in human MCF7 cells incubated for 24 hrs by Western blotting
Assay type: functional, cell-based
Details: not given

SMILES | Activity
CCN1Cc2c(c3cc(OC)c(OC)cc3c3cc(OC)c(OC)cc23)C(O)C1 (centres undefined) | Active
COc1cc2c3c(c4cc(OC)c(OC)cc4c2cc1OC)CN(C(C)C)CC3 | Active

Test system: Transmissible gastroenteritis virus
Assay: Antiviral activity against Transmissible gastroenteritis virus infected in ST cells assessed as reduction in N-protein expression pre-treated before virus infection measured 16 hrs post virus infection by Western blotting
Assay type: functional, organism-based
Details: not given
In short: (§3)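 ST cells pretreated with compound, then infected with TGEV. Western blot for nucleocapsid (N) protein, caspase 3 (cleavage of procaspase 3) and GAPDH at 16 hpi. Representative of at least three independent experiments.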

SMILES | Activity
CCN1Cc2c(c3cc(OC)c(OC)cc3c3cc(OC)c(OC)cc23)C(O)C1 (centres undefined) | Active
COc1cc2c3c(c4cc(OC)c(OC)cc4c2cc1OC)CN(C(C)C)CC3 | Active

Test system: A549
Assay: Induction of c-Jun protein accumulation in human A549 cells incubated for 24 hrs by Western blotting
Assay type: functional, cell-based
Details: not given

SMILES | Activity
CCN1Cc2c(c3cc(OC)c(OC)cc3c3cc(OC)c(OC)cc23)C(O)C1 (centres undefined) | Active
COc1cc2c3c(c4cc(OC)c(OC)cc4c2cc1OC)CN(C(C)C)CC3 | Active

Test system: not listed separately
Assay: Cytotoxicity against mouse RAW264.7 cells
Assay type: cell-based
Details: not given
In short: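 RAW264.7 cells stimulated with LPS/IFNγ and compound-treated in parallel with the NO assay; CC50 taken as concentration giving 50% inhibition of cell growth. Mean of at least three experiments, each in duplicate.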

SMILES | CC50 [µM]
CCN1Cc2c(c3cc(OC)c(OC)cc3c3cc(OC)c(OC)cc23)C(O)C1 (centres undefined) | > 2
COc1cc2c3c(c4cc(OC)c(OC)cc4c2cc1OC)CN(C(C)C)CC3 | > 4

Test system: RAW264.7
Assay: Reduction in LPS/INFgamma-induced iNOS protein expression in mouse RAW264.7 cells incubated for 20 hrs by Western blotting
Assay type: functional, cell-based
Details: not given
In short: as §1

SMILES | Activity
CCN1Cc2c(c3cc(OC)c(OC)cc3c3cc(OC)c(OC)cc23)C(O)C1 (centres undefined) | Active
COc1cc2c3c(c4cc(OC)c(OC)cc4c2cc1OC)CN(C(C)C)CC3 | Active

Test system: NCI-H460
Assay: Growth inhibition of human NCI-H460 cells
Assay type: functional
Details: not given
In short: as §2

SMILES | GI50 [nM]
COc1ccc(C2=C(c3ccc(OC)c(OC)c3)CN3CCC[C@H]3C2)cc1OC | 17000
CCN1Cc2c(c3cc(OC)c(OC)cc3c3cc(OC)c(OC)cc23)C(O)C1 (centres undefined) | 170
COc1cc2c3c(c4cc(OC)c(OC)cc4c2cc1OC)CN1CCCCCC1C3 (centres undefined) | 930
COc1cc2c3c(c4cc(OC)c(OC)cc4c2cc1OC)CN(C(C)C)CC3 | 290
CCCCN1CCc2c(c3cc(OC)c(OC)cc3c3cc(OC)c(OC)cc23)C1 | 2050

Test system: A549
Assay: Growth inhibition of human A549 cells
Assay type: functional
Details: not given
In short: as §2

SMILES | GI50 [nM]
CCN1Cc2c(c3cc(OC)c(OC)cc3c3cc(OC)c(OC)cc23)C(O)C1 (centres undefined) | 190
COc1cc2c3c(c4cc(OC)c(OC)cc4c2cc1OC)CN(C(C)C)CC3 | 380
CCCCN1CCc2c(c3cc(OC)c(OC)cc3c3cc(OC)c(OC)cc23)C1 | 2220

Test system: Transmissible gastroenteritis virus
Assay: Antiviral activity against Transmissible gastroenteritis virus infected in ST cells assessed as reduction in caspase-3 activation pre-treated before virus infection measured 16 hrs post virus infection by Western blotting
Assay type: functional, organism-based
Details: not given
In short: as §3

SMILES | Activity
CCN1Cc2c(c3cc(OC)c(OC)cc3c3cc(OC)c(OC)cc23)C(O)C1 (centres undefined) | Active
COc1cc2c3c(c4cc(OC)c(OC)cc4c2cc1OC)CN(C(C)C)CC3 | Active

Test system: RAW264.7
Assay: Antiinflammatory activity in mouse RAW264.7 cells assessed as inhibition of LPS-induced nitric oxide production incubated for 18 hrs by nitrate/nitrite assay
Assay type: functional, cell-based
Details: RAW264.7, 18 h
In short: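 RAW264.7 seeded 65000 cells/well, cultured 24 h, then medium replaced with complete medium containing IFNγ (20 ng/mL)/LPS (5 μg/mL) plus compound at various concentrations for 18 h; nitric oxide measured by Nitrate/Nitrite kit. EC50 as mean of at least three experiments, each in duplicate.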

SMILES | EC50 [nM]
CCN1Cc2c(c3cc(OC)c(OC)cc3c3cc(OC)c(OC)cc23)C(O)C1 (centres undefined) | 380
COc1cc2c3c(c4cc(OC)c(OC)cc4c2cc1OC)CN(C(C)C)CC3 | 860

From ChEMBL document CHEMBL2177013, “Synthesis and biological evaluation of tylophorine-derived dibenzoquinolines as orally active agents: exploration of the role of tylophorine e ring on biological activity” (J Med Chem, 2012)
